Test results from publication PMC5361409 (Bioorganic & medicinal chemistry letters, 2016).
Entries after “also recorded” stand apart in the source; their conditions may differ.

Columns and labels:
[1] = Intrinsic clearance in human liver microsomes; assay type: in vitro ADME; details: for CLint scaled: human, liver microsomes; for predicted clearance: predicted from CLINT in liver microsomes (rat and human), in words
[2] = Intrinsic clearance in rat liver microsomes; assay type: in vitro ADME
[3] = biological target: D1 (Homo sapiens, UniProt P21728); assay: Dopamine receptor selectivity, radioligand binding at EuroFins: D1; details: read-out: % inhibition at 10 µM D1 (%)
Summary of the method: (§1)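 Contract radioligand binding screen against the indicated human dopamine receptor subtype. Each test compound was run in duplicate, and the read-out is percent inhibition of specific radioligand binding.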

[4] = biological target: D3 (Homo sapiens, UniProt P35462); assay: Dopamine receptor selectivity, radioligand binding at EuroFins: D3; details: read-out: % inhibition at 10 µM D3 (%)
Summary of the method: as §1

[5] = biological target: D5 (Homo sapiens, UniProt P21918); assay: Dopamine receptor selectivity, radioligand binding at EuroFins: D5; details: read-out: % inhibition at 10 µM D5 (%)
Summary of the method: as §1

[6] = tested on: other dopamine receptors (D1, D2L, D2S, D3, and D5); assay: Selectivity against the other dopamine receptors; assay type: binding; details: for selectivity against all of the dopamine receptors tested: in words
[7] = Metabolic soft-spot experiment in human liver microsomes; assay type: in vitro ADME
[8] = Metabolic soft-spot experiment in rat liver microsomes; assay type: in vitro ADME
[9] = biological target: T1, dopamine D4 receptor (D4R) (Homo sapiens, UniProt P21917); assay: D4 radioligand binding assay using Spiperone at EuroFins; details: run in duplicate
T1 sequence (P21917 1-419): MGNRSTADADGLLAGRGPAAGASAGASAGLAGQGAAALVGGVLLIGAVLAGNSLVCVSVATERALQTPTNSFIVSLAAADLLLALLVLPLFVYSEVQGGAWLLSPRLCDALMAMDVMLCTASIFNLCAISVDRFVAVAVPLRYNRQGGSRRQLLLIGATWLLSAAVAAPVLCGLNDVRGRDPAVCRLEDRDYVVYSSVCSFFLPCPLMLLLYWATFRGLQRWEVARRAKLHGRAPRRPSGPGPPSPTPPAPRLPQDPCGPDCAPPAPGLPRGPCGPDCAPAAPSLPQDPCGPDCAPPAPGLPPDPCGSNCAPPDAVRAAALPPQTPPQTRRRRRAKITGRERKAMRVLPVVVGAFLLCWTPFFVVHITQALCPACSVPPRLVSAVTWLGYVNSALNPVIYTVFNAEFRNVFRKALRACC

[10] = in the presence of NADPH, in words

D3, sequence (P35462 whole entry): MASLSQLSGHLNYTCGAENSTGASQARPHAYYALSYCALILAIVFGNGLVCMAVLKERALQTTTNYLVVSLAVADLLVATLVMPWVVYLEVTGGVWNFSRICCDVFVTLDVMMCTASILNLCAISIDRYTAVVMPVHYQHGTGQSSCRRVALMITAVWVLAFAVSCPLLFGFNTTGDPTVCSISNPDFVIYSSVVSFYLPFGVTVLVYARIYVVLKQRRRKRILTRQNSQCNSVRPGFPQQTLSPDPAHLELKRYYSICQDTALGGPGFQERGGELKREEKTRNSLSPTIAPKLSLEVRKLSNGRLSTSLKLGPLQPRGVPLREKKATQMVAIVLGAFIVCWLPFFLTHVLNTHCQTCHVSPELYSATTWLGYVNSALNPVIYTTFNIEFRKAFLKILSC
D1, sequence (P21728 whole entry): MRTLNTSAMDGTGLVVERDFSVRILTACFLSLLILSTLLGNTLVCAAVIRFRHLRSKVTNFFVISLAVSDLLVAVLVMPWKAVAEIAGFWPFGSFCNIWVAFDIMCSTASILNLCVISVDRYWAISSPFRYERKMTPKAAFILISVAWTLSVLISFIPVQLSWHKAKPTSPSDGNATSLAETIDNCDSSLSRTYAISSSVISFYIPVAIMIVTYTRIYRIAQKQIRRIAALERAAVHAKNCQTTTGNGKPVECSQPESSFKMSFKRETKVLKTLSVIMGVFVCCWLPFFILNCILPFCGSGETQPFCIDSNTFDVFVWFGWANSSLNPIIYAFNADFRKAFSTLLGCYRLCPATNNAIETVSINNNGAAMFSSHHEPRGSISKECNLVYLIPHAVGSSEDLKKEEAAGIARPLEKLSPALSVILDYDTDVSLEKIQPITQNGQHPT
D5, sequence (P21918 whole entry): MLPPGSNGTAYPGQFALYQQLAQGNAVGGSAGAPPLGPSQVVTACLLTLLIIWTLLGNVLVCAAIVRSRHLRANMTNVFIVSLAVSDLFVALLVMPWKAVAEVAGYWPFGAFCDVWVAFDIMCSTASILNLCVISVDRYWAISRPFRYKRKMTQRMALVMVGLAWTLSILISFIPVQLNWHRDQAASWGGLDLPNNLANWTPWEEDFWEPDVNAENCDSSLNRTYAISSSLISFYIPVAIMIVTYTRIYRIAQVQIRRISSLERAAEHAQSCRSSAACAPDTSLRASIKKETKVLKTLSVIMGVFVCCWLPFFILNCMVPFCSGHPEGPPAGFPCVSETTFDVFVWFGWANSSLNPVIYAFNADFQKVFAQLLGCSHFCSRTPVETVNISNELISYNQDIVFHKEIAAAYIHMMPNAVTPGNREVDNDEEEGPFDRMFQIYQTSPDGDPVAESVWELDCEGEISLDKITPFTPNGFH

Row | CLint scaled [1] [mL/min/kg] | CLint scaled [2] [mL/min/kg] | inhibition at 10 µM [3] [%] | inhibition at 10 µM [4] [%] | inhibition at 10 µM [5] [%] | SMILES | further results
1 | 98.2 | 5310 | – | – | – | Clc1ccc(CN2CCO[C@H](COc3cccc(Cl)n3)C2)cc1 [Compound 5z] | –
2 | 230 | 4200 | < 50 | < 50 | < 50 | Fc1ccc2c(CN3CCO[C@H](COc4cccc(Cl)n4)C3)c[nH]c2c1 [Compound 5y, (S)-2-(((6-chloropyridin-2-yl)oxy)methyl)-4-((6-fluoro-1H-indol-3-yl)methyl)morpholine] | selectivity for D4 over the other dopamine receptors [6]: > 1000 fold; selectivity against all of the dopamine receptors tested [6]: fully selective; also recorded: completely selective; major metabolite in human microsomes ([7]; Compound A = N-dealkylation): Compound A; extent of metabolism in human liver microsomes [7, 10]: highly metabolized; major metabolite in rat microsomes ([8]; Compound B = N-dealkylation + oxidation): Compound B; extent of metabolism in rat liver microsomes [8, 10]: highly metabolized
3 | 68.9 | 1770 | < 50 | < 50 | < 50 | COc1cc(CN2CCO[C@H](COc3cccc(F)c3)C2)ccc1Cl [Compound 5n] | –
4 | 122 | 3220 | < 50 | < 50 | < 50 | Clc1ccc(CN2CCO[C@H](CSc3ccccc3)C2)cc1 [Compound 5aa] | selectivity for D4 over the other dopamine receptors [6]: > 1000 fold; selectivity against all of the dopamine receptors tested [6]: completely selective
5 | 93 | 1500 | < 50 | < 50 | < 50 | COc1ccc(CN2CCO[C@H](COc3cccc(F)c3)C2)cc1Cl [Compound 5m] | –
6 | 366 | 6440 | < 50 | < 50 | < 50 | Cc1ccc(CN2CCO[C@H](CSc3ccccc3)C2)cc1C [Compound 5bb] | selectivity for D4 over the other dopamine receptors [6]: > 1000 fold; selectivity against all of the dopamine receptors tested [6]: completely selective
7 | 101 | 4010 | < 50 | < 50 | < 50 | Fc1ccc2c(CN3CCO[C@H](COc4cccc(F)n4)C3)c[nH]c2c1 [Compound 5u] | selectivity against all of the dopamine receptors tested [6]: fully selective

More lines, now with the values behind:

Row | SMILES | CLint scaled [1] [mL/min/kg] | CLint scaled [2] [mL/min/kg] | inhibition at 10 µM [3] [%] | inhibition at 10 µM [4] [%] | inhibition at 10 µM [5] [%] | further results
8 | c1ccc(OC[C@@H]2CN(Cc3cn4ccccc4n3)CCO2)cc1 [Compound 4t] | 17.3 | 154 | – | – | – | predicted clearance [1]: moderate
9 | Cc1ccc(CN2CCO[C@H](COc3ccccc3)C2)cc1C [Compound 4b] | – | – | < 50 | < 50 | < 50 | –
10 | Clc1ccc2c(CN3CCO[C@H](COc4ccccc4)C3)c[nH]c2c1 [Compound 4aa] | 46.7 | 614 | – | – | – | –
11 | Fc1ccc2c(CN3CCO[C@H](COc4ccccc4)C3)c[nH]c2c1 [Compound 4ee] | 71.1 | 1690 | – | – | – | –
12 | Clc1ccc(CN2CCO[C@H](COc3ccccc3)C2)cc1Cl [Compound 4i] | 50.5 | 621 | – | – | – | –
13 | Clc1ccc(CN2CCO[C@H](COc3ccccc3)C2)cc1 [Compound 4a] | 147 | 4520 | – | – | – | –
14 | COc1ccc(CN2CCO[C@H](COc3ccccc3)C2)cc1Cl [Compound 4n] | 78.7 | 1600 | < 50 | < 50 | < 50 | –
15 | c1ccc(OC[C@@H]2CN(Cc3n[nH]c4ccccc34)CCO2)cc1 [Compound 4v] | – | – | < 50 | < 50 | < 50 | –
16 | c1ccc(OC[C@@H]2CN(Cc3ccc4[nH]ccc4c3)CCO2)cc1 [Compound 4z] | 135 | 3140 | – | – | – | –
17 | COc1cc(CN2CCO[C@H](COc3ccccc3)C2)ccc1Cl [Compound 4p] | 79.7 | 1500 | – | – | – | –
18 | Fc1cc(CN2CCO[C@H](COc3ccccc3)C2)ccc1Cl [Compound 4g] | 65.3 | 251 | – | – | – | predicted clearance [1]: moderate
19 | COc1ccc(CN2CCO[C@H](COc3ccccc3)C2)cc1F [Compound 4l] | 71.9 | 2130 | – | – | – | –
20 | Cn1ncc2cc(CN3CCO[C@H](COc4ccccc4)C3)ccc21 [Compound 4y] | 60.5 | 433 | – | – | – | –
21 | c1ccc(OC[C@@H]2CN(Cc3ncn4ccccc34)CCO2)cc1 [Compound 4u] | – | – | < 50 | < 50 | < 50 | –
22 | COc1ccc2c(CN3CCO[C@H](COc4ccccc4)C3)c[nH]c2c1 [Compound 4dd] | 31.6 | 184 | – | – | – | –
23 | Clc1ccc(CN2CCO[C@H](CCc3ccccc3)C2)cc1 [ML398] | – | – | – | – | – | IC50 [9]: 130 nM; Ki [9]: 36 nM
24 | Fc1cc(CN2CCO[C@H](COc3ccccc3)C2)ccc1C(F)(F)F [Compound 4j] | 50.5 | 247 | – | – | – | –
